Measurements as given in PubChem BioAssay AID743061 (The Scripps Research Institute Molecular Screening Center, 2013).

biological target: Methionine--tRNA ligase, mitochondrial (Homo sapiens) (UniProt Q96GW9); experiment: inhibitors of human mitochondrial MetRS, late-stage follow-up, selectivity assay for T. brucei MetRS inhibitor project, biochemical, radioactivity, round 1 (AID 743061); settings: recombinant human mtMetRS, [3H]Met tRNA charging, at 1 µM, stronger effect = higher value;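 note: 0% = DMSO with full reaction and 100% = DMSO wells lacking tRNA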
Procedure, shortened: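 Material – recombinant human mitochondrial methionyl-tRNA synthetase (MetRS) · Input – 13 nM enzyme · Also added – 240 nM [3H]methionine with bulk E. coli tRNA acceptor · Compound dosing – 10 and 1 µM · Schedule – 15 min preincubation, 1 h reaction, room temperature · Detection – scintillation counts of TCA-precipitated charged tRNA on filters · Benchmarks – high DMSO, low without tRNA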

For `O=C(NCc1nc2ccccc2[nH]1)C1=C[C@@H](c2csc3ccccc23)C[C@@H](OCCCCO)O1`, which inhibition is on record?
The inhibition was -15%.

`COc1cccc(NC(=O)C2CC(=O)n3c(nc4ccccc43)N2)c1` (stereo not given) was tested. Which inhibition did it give?
The inhibition was 1.46%.

`COc1ccccc1NC(=O)CSc1nnc2c(n1)[nH]c1ccc(C)cc12` was tested. Which inhibition did it give?
Its inhibition is -3.56%.

How did the inhibition turn out when `O=C(NCc1nc2ccccc2[nH]1)C1=C[C@H](c2csc3ccccc23)C[C@H](OCCCCO)O1` was run?
Its inhibition is -9.21%.

For `O=C(Cn1cc(C(=O)c2ccccc2)c2ccccc21)Nc1cccc(C(F)(F)F)c1`, which inhibition is on record?
Its inhibition is -2.29%.

With `COc1ccccc1NS(=O)(=O)c1cccc(NC(=O)Nc2ccccc2)c1` as the molecule, how does the inhibition read?
The inhibition was -9.69%.

For `O=C(Cn1cc(C(=O)COc2ccccc2)c2ccccc21)Nc1cccc(C(F)(F)F)c1`, which inhibition is on record?
The inhibition was -22.6%.

For `O=C1CC(NCCc2ccccc2)C(=O)N1c1ccc(Br)cc1` (stereo not given), which inhibition is on record?
The inhibition was -12.9%.

How did the inhibition turn out when `CCc1ccc2[nH]c3nc(SCC(=O)NCc4cccc(OC)c4)nnc3c2c1` was run?
The inhibition was -1.1%.

How did the inhibition turn out when `CC(C)c1nc2ccc(C(=O)N(C)CCc3nc4ccc(F)cc4[nH]3)cc2o1` was run?
The inhibition was -1.54%.

Which inhibition does the source give for `O=C(NCc1nc2ccccc2[nH]1)C1=C[C@H](c2ccc(Br)cc2)C[C@H](OCCCCO)O1` here?
The inhibition was -6.37%.

For `Cc1cccc(NC(=O)C2CC(=O)n3c(nc4ccccc43)N2)c1` (stereo not given), which inhibition is on record?
Its inhibition is 10.7%.

With `CCO[C@H]1OC(C(=O)NCc2nc3ccccc3[nH]2)=C[C@@H](c2ccc(Br)cc2)[C@@H]1CCCO` as the molecule, how does the inhibition read?
The inhibition was -15%.

Which inhibition does the source give for `COc1ccccc1-n1c(SCC(=O)Nc2ccc(Cl)cc2)nc(O)c(Cc2ccccc2)c1=O` here?
Its inhibition is -31.6%.

`CC(=O)N(CCc1ccccc1)C1CC(=O)N(c2ccc(Cl)cc2)C1=O` (stereo not given) was tested. Which inhibition did it give?
Its inhibition is -19.9%.
